Substitutions are numbered along the chain they refer to.
Experiments:
[1] = system: native GlyRs in cultured spinal neurons; assay: Whole-cell patch-clamp of Gly-activated current; format: cell-based, rat; conditions: vs vehicle
Summary of the method: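 Spinal cords from postnatal day 0 rats, papain-dissociated (20 U/ml, 37°C, 40 min). Plated at 300,000 cells/ml on poly-d-lysine in MEM/10% FBS, cultured ≥10 d, washed 30 min in external solution. Whole-cell, −60 mV, 20–22°C.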

[2] = molecular target: T1, S296A mutant human α1 GlyR (Homo sapiens, UniProt P23415, S324A); assay: cell-based; format: cell-based; conditions: for effect of S296A mutation on cannabinoid-induced potentiation of IGly: cannabinoid 1 μM, EC2 Gly (10 μM), vs wild-type α1
T1 sequence (P23415 29-457 S324A): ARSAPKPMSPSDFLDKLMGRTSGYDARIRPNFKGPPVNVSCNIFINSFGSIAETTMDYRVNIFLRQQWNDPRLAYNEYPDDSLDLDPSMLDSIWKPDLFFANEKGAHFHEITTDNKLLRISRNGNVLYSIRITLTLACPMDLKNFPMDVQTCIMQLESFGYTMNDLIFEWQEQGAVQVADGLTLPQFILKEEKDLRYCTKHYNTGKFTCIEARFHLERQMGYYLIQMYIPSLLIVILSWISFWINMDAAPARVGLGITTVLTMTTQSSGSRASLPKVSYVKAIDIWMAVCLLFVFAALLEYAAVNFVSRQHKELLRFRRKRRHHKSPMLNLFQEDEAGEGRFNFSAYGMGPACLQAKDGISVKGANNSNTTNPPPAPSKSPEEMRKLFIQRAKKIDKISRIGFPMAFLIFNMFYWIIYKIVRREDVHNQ

human α1 GlyR = molecular target: T2, human α1 GlyR (Homo sapiens, UniProt P23415); assay: cell-based; format: cell-based; conditions: for efficacy in potentiating IGly relative to AEA: concentration-response, α1 subunit (Fig. 5B)
T2 sequence (P23415 29-457): T1 sequence (P23415 29-457 S324A) with A296S

rat α2 GlyR = molecular target: T3, rat α2 GlyR (Rattus norvegicus, UniProt P22771); assay: Whole-cell patch-clamp of IGly in HEK-293 cells expressing α2 GlyRs; format: cell-based; conditions: read-out: EC50 for Gly (concentration-response curve); α2 subunit
T3 sequence (P22771 28-452): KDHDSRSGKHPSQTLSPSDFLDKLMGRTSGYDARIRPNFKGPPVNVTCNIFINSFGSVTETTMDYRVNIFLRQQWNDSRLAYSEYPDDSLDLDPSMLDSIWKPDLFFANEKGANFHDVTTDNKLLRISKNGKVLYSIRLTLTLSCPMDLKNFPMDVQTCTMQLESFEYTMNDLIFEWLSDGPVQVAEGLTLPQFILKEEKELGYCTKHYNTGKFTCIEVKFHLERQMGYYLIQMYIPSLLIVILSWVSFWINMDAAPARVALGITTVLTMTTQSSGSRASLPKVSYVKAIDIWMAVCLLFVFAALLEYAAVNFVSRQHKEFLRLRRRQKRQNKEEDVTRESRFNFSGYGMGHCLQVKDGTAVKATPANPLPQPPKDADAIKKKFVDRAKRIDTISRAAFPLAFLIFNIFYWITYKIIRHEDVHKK

rat α3 GlyR = molecular target: T4, rat α3 GlyR (Rattus norvegicus, UniProt P24524); assay: Whole-cell patch-clamp of IGly in HEK-293 cells expressing α3 GlyRs; format: cell-based; conditions: read-out: EC50 for Gly (concentration-response curve); α3 subunit
T4 sequence (P24524 34-464): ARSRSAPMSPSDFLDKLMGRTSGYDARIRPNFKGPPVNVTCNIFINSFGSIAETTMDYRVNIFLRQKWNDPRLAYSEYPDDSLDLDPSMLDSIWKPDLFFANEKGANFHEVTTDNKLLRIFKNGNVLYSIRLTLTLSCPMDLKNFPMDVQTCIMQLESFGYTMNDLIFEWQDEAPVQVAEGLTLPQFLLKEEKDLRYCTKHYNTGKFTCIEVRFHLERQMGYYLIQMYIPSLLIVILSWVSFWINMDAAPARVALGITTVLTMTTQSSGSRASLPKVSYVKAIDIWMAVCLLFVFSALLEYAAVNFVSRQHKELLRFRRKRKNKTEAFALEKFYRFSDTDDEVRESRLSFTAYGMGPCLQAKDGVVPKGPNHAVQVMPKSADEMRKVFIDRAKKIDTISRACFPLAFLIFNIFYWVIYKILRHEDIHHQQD

[3] = HEK293, read-out: inhibition of IGly
[4] = 3 μM coapplied, apparently competitive, parallel rightward shift

**Q.** Which “effect of antagonist on AEA-induced potentiation of IGly” value (“effect of antagonist” below) ([1]; antagonist 1 μM) does the source give for Cc1c(C(=O)NN2CCCCC2)nn(-c2ccc(Cl)cc2Cl)c1-c1ccc(I)cc1 [AM251] here?
**A.** The value was “did not significantly alter”.

**Q.** For C=C(C)[C@@H]1CCC(C)=C[C@H]1c1c(O)cc(CCCCC)cc1O [CBD, cannabidiol], which “effect of S296A mutation on cannabinoid-induced potentiation of IGly” value (“effect of S296A mutation” below) [2] is on record?
**A.** Its value is “significantly reduced”.

**Q.** With CCCCCC=CCC=CCC=CCC=CCCCC(=O)NCC [Dehydroxyl-AEA, Dehydroxylanandamide] as the compound, how does the “efficacy in potentiating IGly relative to AEA” value (human α1 GlyR) read?
**A.** Its value is “reduced efficacy”.

**Q.** How did the “maximal current density (MCD)” value [2] turn out when NCC(=O)O [Gly, glycine] was run?
**A.** Its value is 906 ± 147 pA/pF.

**Q.** What about the EC50 (rat α2 GlyR) of the same compound?
**A.** The EC50 was 128 ± 10 µM.

**Q.** And the EC50 (rat α3 GlyR)?
**A.** The EC50 was 354 ± 29 µM.

**Q.** And the “maximal current density (MCD)” value (human α1 GlyR)?
**A.** Its value is 912 ± 153 pA/pF.

**Q.** How did the “effect of S296A mutation” value [2] turn out when CCCCCCC(C)(C)c1cc(O)c2c(c1)OC(C)(C)[C@@H]1CC=C(CO)C[C@@H]21 [HU210] was run?
**A.** The value was “significantly reduced”.

**Q.** How did the “effect of S296A mutation” value [2] turn out when CCCCCc1cc(O)c2c(c1)OC(C)(C)[C@@H]1CCC(C)=C[C@@H]21 [THC, Δ^9-tetrahydrocannabinol] was run?
**A.** The value was “significantly reduced”.

**Q.** How did the “effect of antagonist” value ([1]; antagonist 2 μM) turn out when Oc1cc2c(cc1O)CN(C(=S)NCCc1ccc(Cl)cc1)CCC2 [capsazepine] was run?
**A.** The value was “did not significantly alter”.

**Q.** O=C1C[C@@H]2OCC=C3CN4CC[C@]56c7ccccc7N1[C@H]5[C@H]2[C@H]3C[C@H]46 [strychnine] was tested. Which inhibition at 0.1 µM [2, 3] did it give?
**A.** The inhibition at 0.1 µM was 81 ± 13%.

**Q.** And the inhibition at 0.1 µM (human α1 GlyR; [3])?
**A.** The inhibition at 0.1 µM was 78 ± 9%.

**Q.** Which “effect on AEA-induced potentiation of IGly” value (human α1 GlyR; [4]) does the source give for Desoxyanandamide [Desoxy-AEA] here?
**A.** Its value is “inhibited”.

**Q.** And the “effect on THC-induced potentiation of IGly” value (human α1 GlyR; [4])?
**A.** Its value is “inhibited”.

**Q.** What about the “efficacy in potentiating IGly relative to AEA” value (human α1 GlyR) of the same compound?
**A.** The value was “reduced efficacy”.

**Q.** SR144528 was tested. Which “effect of antagonist” value ([1]; antagonist 1 μM) did it give?
**A.** The value was “did not significantly alter”.
